For orientation: IC50 means the concentration needed to halve the response being measured.

For assay [1], the target named is T1, aldehyde reductase (ALR1) (Homo sapiens, UniProt P14550).
T1 sequence (P14550 1-325): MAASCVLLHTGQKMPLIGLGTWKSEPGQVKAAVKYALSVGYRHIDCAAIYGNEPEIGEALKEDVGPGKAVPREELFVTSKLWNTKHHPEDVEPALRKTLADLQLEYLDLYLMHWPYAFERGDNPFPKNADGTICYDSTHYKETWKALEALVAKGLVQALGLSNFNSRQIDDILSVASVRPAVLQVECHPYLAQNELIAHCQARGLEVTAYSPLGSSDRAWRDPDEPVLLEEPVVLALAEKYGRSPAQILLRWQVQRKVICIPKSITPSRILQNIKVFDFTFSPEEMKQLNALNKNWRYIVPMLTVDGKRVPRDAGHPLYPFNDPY
As to the kind of experiment: In vitro aldehyde reductase. Format: biochemical. The method in brief: (§1)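 Enzymes isolated and purified by earlier reported methods, ALR1 at 2.19 μg/well and ALR2 at 1.85 μg/well. Test compound (20 µL of 1 mM solution) was preincubated with the enzyme in 100 mM KH2PO4, pH 6.2, at 37°C for 10 min. Then substrate (50 mM as added) and NADPH (0.5 mM as added) were introduced. OD340 was read after 30 min. % inhibition = 100 − (A test/A control × 100). IC50 ± SEM was determined for compounds with >50% inhibition.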

Another assay concerns the target aldose reductase (ALR2) (Homo sapiens, UniProt P15121). Description: In vitro aldose reductase. Format: biochemical. The method in brief: as §1

In the case of `O=C1N=C(Nc2ccccc2)S/C1=C\c1ccccc1OCc1cn(Cc2cccc(Cl)c2)nn1` [Compound 9b, (Z)-5-(2-{[1-(3-Chlorobenzyl)-1H-1,2,3-triazol-4-yl]methoxy}benzylidene)-2-(phenylamino)thiazol-4(5H)-one], the IC50 was found to be 90 ± 0.56 µM in assay [1] and 28 ± 1.23 µM on aldose reductase (ALR2).

`O=C1N=C(Nc2ccccc2)S/C1=C\c1ccccc1OCc1cn(Cc2ccc(Cl)cc2)nn1` [Compound 9c, (Z)-5-(2-{[1-(4-Chlorobenzyl)-1H-1,2,3-triazol-4-yl]methoxy}benzylidene)-2-(phenylamino)thiazol-4(5H)-one] showed an IC50 at aldose reductase (ALR2) of 10 ± 1.56 µM.

For the origin of these results see publication PMC10209927 (Russian Journal of General Chemistry, 2023).
